Data taken from the RNAGym collection of RNA variant scans (doi:10.1126/science.aae0568).
Variants at the floor of the assay were thinned out.

B1: tRNA (parent)
chain: GUUCCGUUGGCGUAAUGGUAACGCGUCUCCCUCCUAAGGAGAAGACUGCGGGUUCGAGUCCCGUACGGAACG

Variants of: B1
Assay: yeast fitness relative to wild type (ratio to wild type); higher = fitter; tRNA-Arg(CCU), competitive growth, 37 C, YPD
Method in brief: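 Amplicons of the tRNA-Arg(CCU) gene were sequenced, 100-nucleotide paired-end, from the start population and from each end population of a pooled yeast competition. The competition, in six parallel replicates, lasted 24 hours in YPD at 37°C. Fitness relative to wild type was calculated from changes in genotype frequencies. Genotypes had to have ≥ 100 starting reads, and estimates < 0.5 were set to 0.5.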

Variant	yeast fitness
C22G G38C C55G	≤ 0.5
C22A C31U G68C	0.561
C22A C34G A37C	≤ 0.5
C22G C30A U47A	≤ 0.5
C22G C29G A42G C46U A70U	≤ 0.5
C22G A43U C62U	0.56
C22G A37C A45U G67A	0.581
C22A C29U G56A C60G	≤ 0.5
C22G A45U C49G A65U	≤ 0.5
C22G A36C C61U	≤ 0.5
C22A U26C	0.848
C22G A57U G63C	≤ 0.5
C22G A43C A45U G52A	≤ 0.5
C22G A57U C61U	≤ 0.5
C22G C29G G51C	≤ 0.5
C22G C29G G51A	0.536
C22G A69C	0.82
C22G A69U	0.903
C22G C31A A45U	0.621
C22G C31U G56A	1.16
C22G C24G C27G G58C	≤ 0.5

Variant	yeast fitness
C22G A36G	0.966
C22G A36U	0.66
C22G C55U A57U	≤ 0.5
C22G A42C C62U	0.52
C22A U28G U35A	0.571
C22A C31G G38C A43G	≤ 0.5
C22G A43U A69C	0.656
C22A U35G C66G A69U	≤ 0.5
C22A U28A U53G	≤ 0.5
C22A U47A G48A	0.505
C22G A69C A70G	0.632
C22G G25A A37U G39A U47A	≤ 0.5
C22A G23C C34U A36G A40U G63A	≤ 0.5
C22G C34A G41A	≤ 0.5
C22A G25C A40C	0.59
C22G A42C A65U G67A	≤ 0.5
C22G C29G A69U	0.626
C22G G41C G52A	≤ 0.5
C22G C29G C66A A69U	≤ 0.5
C22G C27A C46U	0.539
C22G C24G A45C U47C G63C	≤ 0.5

Variant	yeast fitness
C22G C27G U47C U59C C62U G68U	≤ 0.5
C22A C34A G56C G58A C61A	0.597
C22G A42G G48C A65U	≤ 0.5
C22A U28G C31G A42U	≤ 0.5
C22G C31G G52C	≤ 0.5
C22G C24U C29U C33U A37C G52A C66U	≤ 0.5
C22G C62G A65U	0.534
C22G A40G A70U	0.609
C22G G23C C27A U28C G67A A70G	≤ 0.5
C22G C49U A65G	0.785
C22G C24U U28A C31G C55A G68C	≤ 0.5
C22A C46U C49G	0.527
C22G C49U C60A	≤ 0.5
C22A C46A	0.83
C22G G41A C61G	≤ 0.5
C22A G23A C33U C34G C55U	≤ 0.5
C22A G51C	0.719
C22A C49G	0.646
C22A C49A	0.669
C22A C49U	1.13
C22A C46G A70C	0.57

Variant	yeast fitness
C22G C24U C31U A40U U59A C61A	≤ 0.5
C22G C24A C55A	≤ 0.5
C22G A65G	0.932
C22G A65U	1.03
C22G C30A	0.65
C22G C30U	0.817
C22G C30G	0.591
C22A G25A A69U	0.793
C22A G39C A43U U53C	0.723
C22G C27G C29G C34A A43U A69C	≤ 0.5
C22A U35A A70U	≤ 0.5
C22A G25C	1.05
C22G C66A	0.704
C22G C30U C49A A57U C61U	0.548
C22G A57G A65G	0.624
C22G C46U G50A	0.719
C22G C30U C34U A43G	≤ 0.5
C22G A45C G52C A57U A69C	0.619
C22G A42U	0.699
C22G A42G	0.716
